In ChEMBL document CHEMBL3098017, “Discovery and in Vivo Evaluation of Potent Dual CYP11B2 (Aldosterone Synthase) and CYP11B1 Inhibitors” (ACS Med Chem Lett, 2013):

Experiments:
Rattus norvegicus [1] = experiment: Reduction of angiotensin 2-stimulated plasma aldosterone time-weighted average (0 to 8 hrs) in Sprague-Dawley rat at 1 mg/kg, po; type: functional; set-up: scale not given: the % may be the effect or the level left
Summary of the method: (§1)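 Angiotensin-II infusion in Sprague–Dawley rats (n = 3) raised baseline plasma aldosterone; oral dosing in corn starch/water or HCl (1.5 equiv of 1 N)/cornstarch/water; plasma sampled at set times; time-weighted average drug level 0–8 h; time-weighted average % fall in plasma aldosterone from baseline.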

Rattus norvegicus [2] = experiment: Time-weighted average (0 to 8 hrs) in Sprague-Dawley rat at 1 mg/kg, po; type: ADME, organism-based; set-up: dose 1 mg/kg, route oral; conditions: in vivo; summary of the method: as §1
[3] = Oral bioavailability in Sprague-Dawley rat at 1 mg/kg; type: ADME, organism-based; conditions: in vivo
Summary of the method: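 Sprague–Dawley rats (n = 3), oral dose in corn starch/water or HCl (1.5 equiv of 1 N)/cornstarch/water; %F calculated against a 0.3 mg/kg intra-arterial dose.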

[4] = molecular target: T1, Cytochrome P450 11B2, mitochondrial (Homo sapiens, UniProt P19099); experiment: Inhibition of CYP11B2 in human NCI-H295R cells assessed as inhibition of angiotensin-2-induced aldosterone production after 24 hrs by RIA; type: cell-based
T1 sequence (P19099 whole entry): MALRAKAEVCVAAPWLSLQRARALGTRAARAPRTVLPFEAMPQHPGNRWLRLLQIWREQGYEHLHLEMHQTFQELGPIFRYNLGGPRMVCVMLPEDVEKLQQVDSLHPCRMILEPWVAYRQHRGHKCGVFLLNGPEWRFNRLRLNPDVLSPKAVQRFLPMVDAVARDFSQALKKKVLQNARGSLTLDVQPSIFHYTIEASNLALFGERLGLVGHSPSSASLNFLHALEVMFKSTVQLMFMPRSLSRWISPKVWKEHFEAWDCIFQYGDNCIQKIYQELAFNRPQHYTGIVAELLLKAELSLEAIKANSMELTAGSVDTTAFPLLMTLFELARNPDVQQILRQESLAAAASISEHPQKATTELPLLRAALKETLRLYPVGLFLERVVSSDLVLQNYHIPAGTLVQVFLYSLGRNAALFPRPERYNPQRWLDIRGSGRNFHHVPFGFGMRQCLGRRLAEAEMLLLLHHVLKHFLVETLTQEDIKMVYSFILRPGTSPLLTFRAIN

[5] = molecular target: T2, Cytochrome P450 11B1, mitochondrial (Homo sapiens, UniProt P15538); experiment: Inhibition of human recombinant CYP11B1 using 11-deoxycortisol as substrate by cell-based assay
T2 sequence (P15538 whole entry): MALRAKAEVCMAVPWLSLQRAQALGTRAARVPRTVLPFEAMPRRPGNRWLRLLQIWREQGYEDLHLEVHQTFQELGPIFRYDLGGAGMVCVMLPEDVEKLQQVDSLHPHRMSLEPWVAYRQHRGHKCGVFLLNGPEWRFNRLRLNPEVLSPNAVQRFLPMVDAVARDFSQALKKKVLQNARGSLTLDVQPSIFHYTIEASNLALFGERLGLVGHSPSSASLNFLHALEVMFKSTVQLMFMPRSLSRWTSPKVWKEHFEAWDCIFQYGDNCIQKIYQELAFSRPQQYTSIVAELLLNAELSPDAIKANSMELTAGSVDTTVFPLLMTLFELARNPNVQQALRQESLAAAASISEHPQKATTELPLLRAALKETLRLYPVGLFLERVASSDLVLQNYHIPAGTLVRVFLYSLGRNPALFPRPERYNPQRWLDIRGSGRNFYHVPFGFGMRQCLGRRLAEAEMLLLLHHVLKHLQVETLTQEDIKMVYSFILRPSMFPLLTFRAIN

[6] = molecular target: T1, Cytochrome P450 11B2, mitochondrial; experiment: Inhibition of human recombinant CYP11B2 using 11-deoxycorticosterone as substrate by cell-based assay
Aromatase = molecular target: T3, Aromatase (Homo sapiens, UniProt P11511)
T3 sequence (P11511 whole entry): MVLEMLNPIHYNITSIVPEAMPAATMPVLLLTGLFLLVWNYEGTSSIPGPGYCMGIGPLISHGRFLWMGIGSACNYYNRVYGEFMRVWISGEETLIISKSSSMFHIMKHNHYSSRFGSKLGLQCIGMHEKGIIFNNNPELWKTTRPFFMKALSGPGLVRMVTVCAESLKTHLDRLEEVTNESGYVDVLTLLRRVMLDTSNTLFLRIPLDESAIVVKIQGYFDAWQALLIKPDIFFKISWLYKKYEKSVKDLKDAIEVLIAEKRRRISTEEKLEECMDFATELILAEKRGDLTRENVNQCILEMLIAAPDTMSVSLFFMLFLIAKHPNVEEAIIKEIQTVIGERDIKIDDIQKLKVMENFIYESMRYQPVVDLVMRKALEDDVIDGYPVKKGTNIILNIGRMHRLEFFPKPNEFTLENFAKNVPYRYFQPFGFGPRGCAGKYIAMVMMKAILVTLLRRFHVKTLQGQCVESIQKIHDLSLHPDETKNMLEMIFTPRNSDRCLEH

CYP19 (aromatase) = molecular target: T4, CYP19 (aromatase) (Homo sapiens, UniProt P11511); experiment: Inhibition of human CYP19 at 1 uM preincubated for 10 mins followed by protein addition measured after 90 mins by fluorimetric analysis relative to control
T4 sequence (P11511 whole entry): T3 sequence (P11511 whole entry)

[7] = molecular target: T5, Cytochrome P450 11B1, mitochondrial (Rattus norvegicus, UniProt P15393); experiment: Inhibition of rat recombinant CYP11B1 using 11-deoxycortisol as substrate by cell-based assay
T5 sequence (P15393 whole entry): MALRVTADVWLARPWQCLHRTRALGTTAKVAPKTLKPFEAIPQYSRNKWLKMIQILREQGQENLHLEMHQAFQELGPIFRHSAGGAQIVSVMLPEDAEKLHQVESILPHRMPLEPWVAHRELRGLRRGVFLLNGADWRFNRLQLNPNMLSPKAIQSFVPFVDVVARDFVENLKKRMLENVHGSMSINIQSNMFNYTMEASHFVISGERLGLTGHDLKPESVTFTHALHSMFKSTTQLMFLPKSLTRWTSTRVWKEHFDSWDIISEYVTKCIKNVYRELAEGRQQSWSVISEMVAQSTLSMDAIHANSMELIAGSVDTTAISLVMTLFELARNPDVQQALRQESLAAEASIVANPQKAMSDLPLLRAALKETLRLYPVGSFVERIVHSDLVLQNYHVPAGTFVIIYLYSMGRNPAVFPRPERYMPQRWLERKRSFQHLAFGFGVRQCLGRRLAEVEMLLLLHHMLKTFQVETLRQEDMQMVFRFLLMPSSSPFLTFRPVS

[8] = molecular target: T6, Cytochrome P450 11B2, mitochondrial (Rattus norvegicus, UniProt P30099); experiment: Inhibition of rat recombinant CYP11B2 using 11-deoxycorticosterone as substrate by cell-based assay
T6 sequence (P30099 whole entry): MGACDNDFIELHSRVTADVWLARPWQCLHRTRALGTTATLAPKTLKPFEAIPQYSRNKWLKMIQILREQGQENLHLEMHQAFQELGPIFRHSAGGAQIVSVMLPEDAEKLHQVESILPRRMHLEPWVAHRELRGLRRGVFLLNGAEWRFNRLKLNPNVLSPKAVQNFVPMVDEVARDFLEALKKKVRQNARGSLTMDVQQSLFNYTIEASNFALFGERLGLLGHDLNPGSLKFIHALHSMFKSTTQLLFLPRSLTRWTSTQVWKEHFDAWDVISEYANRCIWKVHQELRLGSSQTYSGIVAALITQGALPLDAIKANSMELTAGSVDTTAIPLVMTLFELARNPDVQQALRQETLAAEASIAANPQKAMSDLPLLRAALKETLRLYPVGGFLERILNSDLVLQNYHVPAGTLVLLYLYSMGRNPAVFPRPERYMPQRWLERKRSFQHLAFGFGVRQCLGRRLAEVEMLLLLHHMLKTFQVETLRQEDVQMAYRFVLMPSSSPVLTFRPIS

Cytochrome P450 2D6 = Cytochrome P450 2D6 (Homo sapiens, UniProt P10635)
Cytochrome P450 2D6, sequence (P10635 whole entry): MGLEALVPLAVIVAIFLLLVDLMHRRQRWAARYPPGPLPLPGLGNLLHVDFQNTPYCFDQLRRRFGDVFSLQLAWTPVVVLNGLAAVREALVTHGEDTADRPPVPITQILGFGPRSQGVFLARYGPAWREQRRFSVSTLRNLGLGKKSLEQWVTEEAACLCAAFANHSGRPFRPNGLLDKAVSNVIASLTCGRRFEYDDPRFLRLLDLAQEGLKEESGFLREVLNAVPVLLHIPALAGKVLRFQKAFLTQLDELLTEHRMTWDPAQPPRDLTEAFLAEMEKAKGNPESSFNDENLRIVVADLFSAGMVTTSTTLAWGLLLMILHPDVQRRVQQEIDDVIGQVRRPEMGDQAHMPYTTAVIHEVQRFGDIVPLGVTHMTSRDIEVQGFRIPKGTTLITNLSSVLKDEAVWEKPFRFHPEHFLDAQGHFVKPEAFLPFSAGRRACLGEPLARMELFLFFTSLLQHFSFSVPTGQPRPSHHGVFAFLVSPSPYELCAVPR

Cytochrome P450 2C9 = Cytochrome P450 2C9 (Homo sapiens, UniProt P11712)
Cytochrome P450 2C9, sequence (P11712 whole entry): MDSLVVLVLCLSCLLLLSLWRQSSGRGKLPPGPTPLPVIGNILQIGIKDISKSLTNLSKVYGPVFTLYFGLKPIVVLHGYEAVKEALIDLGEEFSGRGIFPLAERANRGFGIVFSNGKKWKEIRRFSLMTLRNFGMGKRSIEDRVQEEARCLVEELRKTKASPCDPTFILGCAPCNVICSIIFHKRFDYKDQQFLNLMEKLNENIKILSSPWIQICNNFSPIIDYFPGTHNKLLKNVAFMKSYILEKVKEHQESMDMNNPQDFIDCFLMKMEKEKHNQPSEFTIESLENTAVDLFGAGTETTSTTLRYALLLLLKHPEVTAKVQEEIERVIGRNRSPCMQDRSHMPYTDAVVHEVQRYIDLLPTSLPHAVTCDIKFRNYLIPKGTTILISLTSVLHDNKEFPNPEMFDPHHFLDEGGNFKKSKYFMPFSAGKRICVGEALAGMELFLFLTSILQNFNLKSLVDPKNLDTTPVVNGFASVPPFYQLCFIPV

## Fc1ccc(-c2ccccc2[C@H]2CCCCc3cncn32)cc1
Rattus norvegicus [1]
  Activity: 73%
Rattus norvegicus [2]
  Cave: 152 nM
[3]
  bioavailability: 8%
[4]
  IC50: 2 nM

## c1ccc(-c2ccccc2[C@H]2CCCCc3cncn32)cc1
Rattus norvegicus [1]
  Activity: 27%
Rattus norvegicus [2]
  Cave: 4 nM
[3]
  bioavailability: < 1%
[4]
  IC50: 2 nM

## N#Cc1ccc([C@H]2CCCCc3cncn32)c(F)c1
Rattus norvegicus [1]
  Activity: 69%
[5]
  IC50: 7.2 nM
[6]
  IC50: 3.2 nM
Aromatase
  IC50: 1100 nM
[4]
  IC50: 42 nM

## N#Cc1ccc([C@H]2CCCCc3cncn32)c(Cl)c1
CYP19 (aromatase)
  inhibition at 1.5 h, 1 µM: 100%
[4]
  IC50: 16 nM

## COc1cc(C#N)ccc1[C@H]1CCCCc2cncn21
[4]
  IC50: 520 nM

## COC(=O)[C@]1(c2ccc(C#N)cc2Cl)CCc2cncn21
Rattus norvegicus [1]
  Activity: 81%
Rattus norvegicus [2]
  Cave: 6 nM
[3]
  bioavailability: 1%
Aromatase
  IC50: 50 nM
[4]
  IC50: 17 nM

## COC(=O)[C@]1(c2ccc(C#N)cc2OC)CCc2cncn21
[4]
  IC50: 3 nM

## COC(=O)[C@]1(c2ccc(C#N)cc2F)CCc2cncn21
[4]
  IC50: 351 nM

## N#Cc1ccc([C@@]2(C(=O)OCc3ccc(F)cc3)CCc3cncn32)c(Cl)c1
[5]
  IC50: < 0.1 nM
[6]
  IC50: 3.8 nM
CYP19 (aromatase)
  inhibition at 1.5 h, 1 µM: 95%
[4]
  IC50: 1.5 nM

## COc1cc(C#N)ccc1[C@@]1(C(=O)N(C)Cc2ccc(F)cc2)CCc2cncn21
Rattus norvegicus [1]
  Activity: 35%
Rattus norvegicus [2]
  Cave: 15 nM
[3]
  bioavailability: 8%
CYP19 (aromatase)
  inhibition at 1.5 h, 1 µM: 45%
[4]
  IC50: 5 nM

## c1ccc(-c2ccccc2[C@H]2CCc3cncn32)cc1
[4]
  IC50: 441 nM

## Fc1ccc(-c2ccccc2[C@H]2CCc3cncn32)cc1
[4]
  IC50: 140 nM

## N#Cc1ccc([C@H]2CCc3cncn32)c(Cl)c1
Rattus norvegicus [1]
  Activity: 51%
Rattus norvegicus [2]
  Cave: 152 nM
[3]
  bioavailability: 59%
[4]
  IC50: 13 nM

## COc1cc(C#N)ccc1[C@H]1CCc2cncn21
Rattus norvegicus [1]
  Activity: 50%
Rattus norvegicus [2]
  Cave: 33 nM
[3]
  bioavailability: 18%
CYP19 (aromatase)
  inhibition at 1.5 h, 1 µM: 80%
[4]
  IC50: 5 nM

## Cc1cc(C#N)ccc1[C@H]1CCc2cncn21
[7]
  IC50: 386 nM
[8]
  IC50: 24 nM
[5]
  IC50: 1.5 nM
[6]
  IC50: 0.9 nM
CYP19 (aromatase)
  inhibition at 1.5 h, 1 µM: 87%
[4]
  IC50: 8 nM

## N#Cc1ccc([C@H]2CCc3cncn32)c(Br)c1
CYP19 (aromatase)
  inhibition at 1.5 h, 1 µM: 47%
[4]
  IC50: 10 nM

## N#Cc1ccc([C@H]2CCCc3cncn32)c(-c2ccccc2)c1
[4]
  IC50: 56 nM

## c1ccc(-c2ccccc2[C@H]2CCCc3cncn32)cc1
[4]
  IC50: 37 nM

## N#Cc1ccc([C@H]2CCCc3cncn32)c(F)c1
CYP19 (aromatase)
  inhibition at 1.5 h, 1 µM: 20%
[4]
  IC50: 87 nM

## N#Cc1ccc([C@H]2CCCCc3cncn32)c(-c2ccc(F)cc2)c1
Rattus norvegicus [1]
  Activity: 66%
Rattus norvegicus [2]
  Cave: 6 nM
[3]
  bioavailability: 1%
[7]
  IC50: 0.3 nM
[8]
  IC50: 1 nM
[5]
  IC50: 0.3 nM
[6]
  IC50: 0.4 nM
[4]
  IC50: 1 nM

## N#Cc1ccc(C2CCCc3cncn32)c(Cl)c1 (racemic)
CYP19 (aromatase)
  inhibition at 1.5 h, 1 µM: 99%
[4]
  IC50: 792 nM

## Cc1cc(C#N)ccc1C1CCCc2cncn21 (racemic)
CYP19 (aromatase)
  inhibition at 1.5 h, 1 µM: 100%
[4]
  IC50: 464 nM

## COc1cc(C#N)ccc1C1CCCc2cncn21 (racemic)
CYP19 (aromatase)
  inhibition at 1.5 h, 1 µM: 100%
[4]
  IC50: 390 nM

## N#Cc1ccc([C@H]2CCc3cncn32)c(F)c1 [OSILODROSTAT]
Rattus norvegicus [1]
  Activity: 65%
Rattus norvegicus [2]
  Cave: 377 nM
[3]
  bioavailability: 42%
[8]
  IC50: 111 nM
Cytochrome P450 2D6
  IC50: > 10000 nM
Cytochrome P450 2C9
  IC50: > 10000 nM
